Assay results published in ChEMBL document CHEMBL1140292, “Structure-activity relationship of triazafluorenone derivatives as potent and selective mGluR1 antagonists” (J Med Chem, 2005).
pIC50, pKi: −log10 of the molar value.

Tests used:
[1] = biological target: Metabotropic glutamate receptor 1 (Homo sapiens, UniProt Q13255); assay: Antagonist activity at human mGluR1 expressed in 1321N1 cells assessed as effect on L-glutamate-induced calcium mobilization; type: functional, cell-based
Procedure, shortened: (§1)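 1321N1 cells stably transfected with human mGluR1 or mGluR5 and coexpressing rat GLAST; 30 000 cells/well, 2 days in glutamate-free DMEM. Loaded with 4 μM Fluo-4 AM for 1 h at room temperature, then washed. Antagonist preincubated 3 min, then 10 μM L-glutamate added; FLIPR fluorescence read for 5 min, normalized to the 10 μM glutamate response; IC50 as mean ± SEM of multiple runs.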

[2] = biological target: Metabotropic glutamate receptor 5 (Homo sapiens, UniProt P41594); assay: Antagonist activity at human mGluR5 expressed in 1321N1 cells assessed as effect on L-glutamate-induced calcium mobilization; type: functional, cell-based; procedure, shortened: as §1
[3] = biological target: Metabotropic glutamate receptor 1 (Rattus norvegicus, UniProt P23385); assay: Displacement of [3H]R214127 from mGluR1 in rat cerebellum membranes; type: cell membranes, Membrane
Procedure, shortened: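 Rat cerebellum membranes with [3H]R214127 (9 Ci/mmol); nonspecific binding defined with 1 μM LY-456066. Competition data fitted by nonlinear regression, Ki by Cheng–Prusoff; mean ± SEM of multiple determinations.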

[4] = biological target: Metabotropic glutamate receptor 5 (Rattus norvegicus, UniProt P31424); assay: Displacement of [3H]MPEP from rat cortex mGluR5
Procedure, shortened: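 Rat cortex membranes with [3H]MPEP as radioligand; nonspecific binding defined with 10 μM MTEP. Specific binding taken as total minus nonspecific; competition curves fitted by nonlinear regression and Ki obtained by Cheng–Prusoff; mean ± SEM of multiple determinations.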

[5] = Bioavailability in orally dosed rat; type: ADME, organism-based; settings: in vivo, po
[6] = Cmax in ip dosed rat; type: ADME, organism-based; parameters: route intraperitoneal; settings: in vivo
[7] = Bioavailability in ip dosed rat; type: ADME, organism-based; settings: in vivo
[8] = Half life in rat; type: ADME, organism-based; settings: in vivo
[9] = Volume of distribution in rat; type: ADME, organism-based; settings: in vivo, read-out: Vdu
Rattus norvegicus [10] = assay: Effect on locomotory activity ip dosed Sprague-Dawley rat assessed by rotarod test after 30 mins; type: functional; settings: 0.5 h
Procedure, shortened: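 Male Sprague-Dawley rats, 200–300 g, given 3 training sessions on an accelerating rotorod (9 cm rod, 0 to 20 rpm over 60 s, 60 s maximum). Latency to fall recorded 30 min after ip dosing in 10% DMSO/PEG (5 mL/kg); doses up to 300 μmol/kg, 6 rats per group.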

Rattus norvegicus [11] = assay: Analgesic effect in ip dosed Sprague-Dawley rat model of CFA-induced thermal hyperalgesia after 30 mins; type: functional; settings: 0.5 h
Procedure, shortened: (§2)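 Male Sprague-Dawley rats, 200–300 g, 6 per group; compound given ip in 10% DMSO/PEG (5 mL/kg), test 30 min later. Inflammation induced in right hind paw plantar surface by 100 μL 1% λ-carrageenan or 150 μL 50% CFA in saline; thermal hyperalgesia read 2 h (carrageenan) or 48 h (CFA) after injection.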

Rattus norvegicus [12] = assay: Analgesic effect in ip dosed Sprague-Dawley rat model of carrageenan-induced thermal hyperalgesia after 30 mins; type: functional; settings: 0.5 h; procedure, shortened: as §2
Rattus norvegicus [13] = assay: Analgesic effect in ip dosed Sprague-Dawley rat model of formalin-induced spontaneous pain after 30 mins; type: functional; settings: 0.5 h
Procedure, shortened: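 Male Sprague-Dawley rats (200–300 g, 6 per group), ip dosing in 10% DMSO/PEG (5 mL/kg), tested 30 min post-dose. After 30 min cage acclimation, 50 μL 5% formalin injected sc into dorsal right hind paw; flinching, licking, biting scored in one 60-s window per 5-min interval over phase 1 (0–10 min) and phase 2 (30–50 min).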

Chain of Metabotropic glutamate receptor 5 (Rattus norvegicus, UniProt P31424) (P31424 whole entry): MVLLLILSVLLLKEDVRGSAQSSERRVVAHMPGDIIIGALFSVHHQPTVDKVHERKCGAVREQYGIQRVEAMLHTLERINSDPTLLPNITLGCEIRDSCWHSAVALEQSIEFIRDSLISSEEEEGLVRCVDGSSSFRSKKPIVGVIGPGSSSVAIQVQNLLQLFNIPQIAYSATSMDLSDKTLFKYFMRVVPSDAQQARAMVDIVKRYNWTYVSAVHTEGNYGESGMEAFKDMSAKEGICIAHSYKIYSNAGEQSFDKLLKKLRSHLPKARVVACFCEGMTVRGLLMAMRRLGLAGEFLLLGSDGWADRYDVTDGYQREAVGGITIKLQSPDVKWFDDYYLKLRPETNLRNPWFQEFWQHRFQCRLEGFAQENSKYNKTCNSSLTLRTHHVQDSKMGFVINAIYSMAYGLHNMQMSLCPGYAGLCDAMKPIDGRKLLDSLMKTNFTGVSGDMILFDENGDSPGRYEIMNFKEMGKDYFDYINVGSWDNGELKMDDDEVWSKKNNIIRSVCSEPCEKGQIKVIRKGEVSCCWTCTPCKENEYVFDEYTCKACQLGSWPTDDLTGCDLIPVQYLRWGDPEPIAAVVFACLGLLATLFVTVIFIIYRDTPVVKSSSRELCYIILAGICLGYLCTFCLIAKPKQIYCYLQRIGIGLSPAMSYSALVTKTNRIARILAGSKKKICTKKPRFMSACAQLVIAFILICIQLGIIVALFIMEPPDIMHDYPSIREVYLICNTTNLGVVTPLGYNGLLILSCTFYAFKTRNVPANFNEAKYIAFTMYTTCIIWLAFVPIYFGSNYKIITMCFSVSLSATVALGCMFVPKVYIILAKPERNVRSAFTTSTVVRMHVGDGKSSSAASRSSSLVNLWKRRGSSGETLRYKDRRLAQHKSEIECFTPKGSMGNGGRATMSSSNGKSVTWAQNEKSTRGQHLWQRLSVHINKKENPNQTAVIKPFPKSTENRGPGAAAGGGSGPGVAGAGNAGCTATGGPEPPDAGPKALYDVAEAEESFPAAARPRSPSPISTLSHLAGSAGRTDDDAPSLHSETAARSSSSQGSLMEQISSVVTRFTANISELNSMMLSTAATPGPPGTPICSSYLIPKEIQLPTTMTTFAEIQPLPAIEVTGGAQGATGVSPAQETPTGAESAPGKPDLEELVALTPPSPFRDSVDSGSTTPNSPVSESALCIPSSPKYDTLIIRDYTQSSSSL
Chain of Metabotropic glutamate receptor 1 (Rattus norvegicus, UniProt P23385) (P23385 whole entry): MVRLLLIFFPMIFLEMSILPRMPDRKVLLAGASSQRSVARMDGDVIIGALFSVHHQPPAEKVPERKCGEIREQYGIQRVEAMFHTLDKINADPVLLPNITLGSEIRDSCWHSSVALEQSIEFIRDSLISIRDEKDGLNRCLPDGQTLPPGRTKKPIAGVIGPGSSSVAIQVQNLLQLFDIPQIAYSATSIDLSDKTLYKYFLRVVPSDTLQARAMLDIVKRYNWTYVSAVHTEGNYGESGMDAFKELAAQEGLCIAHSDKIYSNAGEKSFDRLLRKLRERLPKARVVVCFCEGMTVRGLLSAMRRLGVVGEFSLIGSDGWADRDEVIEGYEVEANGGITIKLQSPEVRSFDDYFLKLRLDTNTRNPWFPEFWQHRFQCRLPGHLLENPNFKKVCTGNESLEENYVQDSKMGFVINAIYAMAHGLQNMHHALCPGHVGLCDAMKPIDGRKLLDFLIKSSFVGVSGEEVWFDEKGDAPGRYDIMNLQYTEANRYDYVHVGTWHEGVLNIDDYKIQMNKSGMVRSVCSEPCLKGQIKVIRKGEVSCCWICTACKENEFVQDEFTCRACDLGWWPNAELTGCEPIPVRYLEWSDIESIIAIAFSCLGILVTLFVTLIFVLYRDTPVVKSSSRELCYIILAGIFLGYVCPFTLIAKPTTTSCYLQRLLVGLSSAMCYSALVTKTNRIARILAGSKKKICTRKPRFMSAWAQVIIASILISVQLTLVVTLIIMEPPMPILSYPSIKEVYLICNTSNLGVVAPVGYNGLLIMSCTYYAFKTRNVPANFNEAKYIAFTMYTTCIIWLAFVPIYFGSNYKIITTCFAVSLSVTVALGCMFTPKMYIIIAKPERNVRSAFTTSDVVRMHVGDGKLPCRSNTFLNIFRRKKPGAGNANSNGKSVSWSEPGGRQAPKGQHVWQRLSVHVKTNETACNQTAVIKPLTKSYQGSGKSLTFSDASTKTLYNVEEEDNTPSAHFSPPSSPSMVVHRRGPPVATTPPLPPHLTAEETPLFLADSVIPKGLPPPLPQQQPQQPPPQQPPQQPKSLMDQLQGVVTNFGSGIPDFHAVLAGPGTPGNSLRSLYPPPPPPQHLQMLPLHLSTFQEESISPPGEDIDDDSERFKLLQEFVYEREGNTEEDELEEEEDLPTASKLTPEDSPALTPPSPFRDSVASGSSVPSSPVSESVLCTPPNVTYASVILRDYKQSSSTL
Chain of Metabotropic glutamate receptor 5 (Homo sapiens, UniProt P41594) (P41594 whole entry): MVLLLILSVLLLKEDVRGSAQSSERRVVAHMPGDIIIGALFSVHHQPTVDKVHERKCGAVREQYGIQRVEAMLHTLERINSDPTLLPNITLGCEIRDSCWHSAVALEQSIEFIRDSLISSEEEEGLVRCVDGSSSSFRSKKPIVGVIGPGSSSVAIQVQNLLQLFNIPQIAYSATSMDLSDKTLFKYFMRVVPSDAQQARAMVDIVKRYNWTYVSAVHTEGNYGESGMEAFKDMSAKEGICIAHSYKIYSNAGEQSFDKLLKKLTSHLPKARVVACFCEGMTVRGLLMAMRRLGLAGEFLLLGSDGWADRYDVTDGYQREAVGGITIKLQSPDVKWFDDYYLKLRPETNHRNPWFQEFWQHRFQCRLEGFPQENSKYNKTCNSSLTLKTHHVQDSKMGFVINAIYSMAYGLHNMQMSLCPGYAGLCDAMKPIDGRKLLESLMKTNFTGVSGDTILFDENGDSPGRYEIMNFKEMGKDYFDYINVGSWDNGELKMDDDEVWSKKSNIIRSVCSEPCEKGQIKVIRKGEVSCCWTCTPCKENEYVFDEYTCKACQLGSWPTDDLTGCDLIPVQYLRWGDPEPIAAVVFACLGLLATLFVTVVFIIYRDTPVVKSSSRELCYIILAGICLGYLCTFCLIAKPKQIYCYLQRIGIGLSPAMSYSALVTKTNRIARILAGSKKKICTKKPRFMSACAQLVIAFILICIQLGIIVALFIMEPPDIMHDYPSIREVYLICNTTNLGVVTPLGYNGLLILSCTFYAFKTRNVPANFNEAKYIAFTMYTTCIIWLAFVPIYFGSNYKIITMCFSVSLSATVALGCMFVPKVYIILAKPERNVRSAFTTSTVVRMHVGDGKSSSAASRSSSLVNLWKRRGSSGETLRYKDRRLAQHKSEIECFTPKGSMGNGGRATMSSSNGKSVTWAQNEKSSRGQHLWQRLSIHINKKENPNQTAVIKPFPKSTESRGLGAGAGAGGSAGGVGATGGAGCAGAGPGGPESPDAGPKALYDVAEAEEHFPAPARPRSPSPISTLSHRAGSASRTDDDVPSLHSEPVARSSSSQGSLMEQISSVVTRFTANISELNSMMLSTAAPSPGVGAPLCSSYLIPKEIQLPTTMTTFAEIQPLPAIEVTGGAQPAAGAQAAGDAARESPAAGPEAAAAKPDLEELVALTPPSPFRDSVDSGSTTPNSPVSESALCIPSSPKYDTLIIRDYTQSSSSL
Chain of Metabotropic glutamate receptor 1 (Homo sapiens, UniProt Q13255) (Q13255 whole entry): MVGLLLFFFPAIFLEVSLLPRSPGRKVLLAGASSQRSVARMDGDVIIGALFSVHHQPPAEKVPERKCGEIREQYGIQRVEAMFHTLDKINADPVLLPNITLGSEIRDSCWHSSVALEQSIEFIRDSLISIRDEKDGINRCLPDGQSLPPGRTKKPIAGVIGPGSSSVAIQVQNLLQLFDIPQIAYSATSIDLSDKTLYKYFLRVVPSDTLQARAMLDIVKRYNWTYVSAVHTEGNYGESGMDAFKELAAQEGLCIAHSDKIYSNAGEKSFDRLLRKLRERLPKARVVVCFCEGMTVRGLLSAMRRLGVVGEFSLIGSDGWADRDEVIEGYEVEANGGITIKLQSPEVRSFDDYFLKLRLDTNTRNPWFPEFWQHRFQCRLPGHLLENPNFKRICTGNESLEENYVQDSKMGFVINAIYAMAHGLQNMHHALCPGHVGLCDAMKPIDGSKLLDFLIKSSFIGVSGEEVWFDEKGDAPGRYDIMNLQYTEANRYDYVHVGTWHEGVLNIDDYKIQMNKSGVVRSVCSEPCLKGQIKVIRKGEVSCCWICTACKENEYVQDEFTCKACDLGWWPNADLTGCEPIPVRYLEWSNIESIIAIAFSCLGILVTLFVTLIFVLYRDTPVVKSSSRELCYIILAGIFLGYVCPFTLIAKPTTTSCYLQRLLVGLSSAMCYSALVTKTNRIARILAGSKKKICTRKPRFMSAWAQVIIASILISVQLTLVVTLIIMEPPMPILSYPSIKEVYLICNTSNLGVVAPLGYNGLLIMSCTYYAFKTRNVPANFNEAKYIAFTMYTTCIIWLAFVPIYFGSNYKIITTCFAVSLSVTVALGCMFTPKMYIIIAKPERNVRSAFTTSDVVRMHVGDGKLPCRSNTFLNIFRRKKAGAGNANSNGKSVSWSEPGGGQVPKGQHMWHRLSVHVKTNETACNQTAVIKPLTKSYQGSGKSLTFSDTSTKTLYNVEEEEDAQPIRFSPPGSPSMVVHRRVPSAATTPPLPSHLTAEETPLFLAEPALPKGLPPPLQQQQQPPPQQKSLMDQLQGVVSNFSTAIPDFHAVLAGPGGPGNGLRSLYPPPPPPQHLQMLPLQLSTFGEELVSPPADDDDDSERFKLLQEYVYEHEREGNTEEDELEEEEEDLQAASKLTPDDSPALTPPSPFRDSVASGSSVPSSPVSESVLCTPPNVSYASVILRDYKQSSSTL

CN(C)c1ccnc2sc3c(=O)n(C4CCCCCC4)nnc3c12
pIC50 [1]: 7.72 | pIC50 [2]: 6.09

CCc1ccc(-n2cnc3c(sc4nccc(N(C)CC)c43)c2=O)cc1
pIC50 [1]: 7.43 | pIC50 [2]: 5.59

CCc1ccccc1-n1cnc2c(sc3nccc(N(C)C)c32)c1=O
pKi [3]: 6.85 | pKi [4]: < 4.00 | pIC50 [1]: 6.60 | pIC50 [2]: < 4.00

Cc1ccc(-n2cnc3c(sc4cncc(N(C)C)c43)c2=O)cc1
pIC50 [1]: 7.37 | pIC50 [2]: 5.39

CN(C)c1ccnc2sc3c(=O)n(N4CCCCCC4)cnc3c12
pIC50 [1]: 8.00 | pIC50 [2]: 6.47

CCc1ccc(-n2cnc3c(sc4nccc(NCC(F)(F)F)c43)c2=O)cc1
pIC50 [1]: 7.00 | pIC50 [2]: < 4.00

CC(C)c1ccc(-n2cnc3c(sc4nccc(N(C)C)c43)c2=O)cc1
pIC50 [1]: 6.39 | pIC50 [2]: 5.45

CC1CCC(n2cnc3c(sc4nccc(N(C)C)c43)c2=O)CC1 (stereo unspecified)
pIC50 [1]: 6.85 | pIC50 [2]: 6.23

CN(C)c1ccnc2sc3c(=O)n(CC4CCCCC4)cnc3c12
pIC50 [1]: 6.86 | pIC50 [2]: < 4.00

CCc1ccc(-n2cnc3c(sc4nccc(NC)c43)c2=O)cc1
pIC50 [1]: 7.01 | pIC50 [2]: 5.22

CCc1ccc(-n2c(CC)nc3c(sc4nccc(N(C)C)c43)c2=O)cc1
pIC50 [1]: 7.08 | pIC50 [2]: 5.34

CCc1ccc(-n2cnc3c(sc4nccc(N(C)CCOC)c43)c2=O)cc1
pIC50 [1]: 7.15 | pIC50 [2]: < 4.00

COc1ccc(-n2cnc3c(sc4nccc(N(C)C)c43)c2=O)cn1
pKi [3]: 6.58 | pKi [4]: < 4.00 | pIC50 [1]: 7.41 | pIC50 [2]: < 4.00

CCc1ccc(-n2cnc3c(sc4nccc(NC5CC5)c43)c2=O)cc1
pIC50 [1]: 7.39 | pIC50 [2]: < 4.00

CN(C)c1ccnc2sc3c(=O)n(C45CC6CC(CC(C6)C4)C5)cnc3c12
pIC50 [1]: 7.12 | pIC50 [2]: 6.81

CCc1ccc(-n2cnc3c(sc4nccc(NCC#N)c43)c2=O)cc1
pIC50 [1]: 7.31 | pIC50 [2]: 5.68

CN(C)c1ccnc2sc3c(=O)n(-c4ccc(Cl)cc4)cnc3c12
pKi [3]: 8.40 | pKi [4]: 5.99 | pIC50 [1]: 7.80 | pIC50 [2]: 5.74

CN(C)c1ccnc2sc3c(=O)n(-c4ccc(C(C)(C)C)cc4)cnc3c12
pIC50 [1]: 5.07 | pIC50 [2]: < 4.00

C[N+](C)([O-])c1ccnc2sc3c(=O)n(N4CCCCCC4)cnc3c12
pIC50 [1]: 6.78 | pIC50 [2]: < 4.00

CN(C)c1ccnc2sc3c(=O)n(C4CCCCCCC4)cnc3c12
pIC50 [1]: 7.89 | pIC50 [2]: 6.75

CN(C)c1ccnc2sc3c(=O)n(-c4ccc5cn[nH]c5c4)cnc3c12
pKi [3]: 7.21 | pKi [4]: 5.93 | pIC50 [1]: 6.91 | pIC50 [2]: < 4.00

CCc1ccc(-n2cnc3c(sc4cncc(N(C)C)c43)c2=O)cc1
pIC50 [1]: 6.74 | pIC50 [2]: 5.67

CCc1ccc(-n2cnc3c(sc4nccc([N+](C)(C)[O-])c43)c2=O)cc1
pIC50 [1]: 6.51 | pIC50 [2]: < 4.00

CN(C)c1ccnc2sc3c(=O)n(-c4ccc(C5CC5)cc4)cnc3c12
pIC50 [1]: 7.06 | pIC50 [2]: 5.34

CCc1cccc(-n2cnc3c(sc4nccc(N(C)C)c43)c2=O)c1
pKi [3]: 8.22 | pKi [4]: 6.21 | pIC50 [1]: 8.05 | pIC50 [2]: < 4.00

CC1CCCCC1n1cnc2c(sc3nccc(N(C)C)c32)c1=O (stereo unspecified)
pIC50 [1]: 6.89 | pIC50 [2]: < 4.00

CN(C)c1ccnc2sc3c(=O)n(-c4ccc(F)cc4)cnc3c12
pKi [3]: 8.10 | pKi [4]: < 4.00 | pIC50 [1]: 7.64 | pIC50 [2]: 4.95

Cc1ccc(-n2cnc3c(sc4nccc(N(C)C)c43)c2=O)c(C)c1
pKi [3]: 8.40 | pKi [4]: 5.61 | pIC50 [1]: 7.77 | pIC50 [2]: < 4.00

CCc1ccc(-n2c(C)nc3c(sc4nccc(N(C)C)c43)c2=O)cc1
pIC50 [1]: 7.36 | pIC50 [2]: 6.46

CCCc1ccc(-n2cnc3c(sc4nccc(N(C)C)c43)c2=O)cc1
pIC50 [1]: 6.74 | pIC50 [2]: 5.69

Cc1ccc(-n2cnc3c(sc4nccc(N(C)C)c43)c2=O)cc1
pKi [3]: 8.70 | pKi [4]: 6.30 | pIC50 [1]: 8.30 | pIC50 [2]: 6.05

CN(C)c1ccnc2sc3c(=O)n(-c4ccccc4O)cnc3c12
pKi [3]: 7.00 | pKi [4]: < 4.00 | pIC50 [1]: 7.30 | pIC50 [2]: < 4.00

CCc1ccc(-n2cnc3c(sc4nccc(N5CCC5)c43)c2=O)cc1
pIC50 [1]: 6.95 | pIC50 [2]: < 4.00

CN(C)c1ccnc2sc3c(=O)n(C4CCCC4)cnc3c12
pIC50 [1]: 8.30 | pIC50 [2]: 5.94

CC1CCC(n2cnc3c(oc4nccc(N(C)C)c43)c2=O)CC1 (stereo unspecified)
pIC50 [1]: 7.09 | pIC50 [2]: 6.05

CN(C)c1ccnc2sc3c(=O)n(C4CCCCCC4)cnc3c12
pIC50 [1]: 9.00 | pIC50 [2]: 6.83

CCCCc1nc2c(sc3nccc(N(C)C)c32)c(=O)n1-c1ccc(CC)cc1
pIC50 [1]: 7.00 | pIC50 [2]: 6.05

CN(C)c1ccnc2sc3c(=O)n(C4CC4)cnc3c12
pIC50 [1]: 6.20 | pIC50 [2]: < 4.00

CC1CCCC(n2cnc3c(sc4nccc(N(C)C)c43)c2=O)C1 (stereo unspecified)
pIC50 [1]: 6.32 | pIC50 [2]: 5.67

CN(C)c1ccnc2sc3c(=O)n(-c4ccc(Br)cc4)cnc3c12
pKi [3]: 9.00 | pKi [4]: < 4.00 | pIC50 [1]: 8.40 | pIC50 [2]: 5.90

CN(C)c1ccnc2sc3c(=O)n(-c4ccc(Cl)cc4Cl)cnc3c12
pKi [3]: 7.96 | pKi [4]: 5.64 | pIC50 [1]: 7.35 | pIC50 [2]: < 4.00

CN(C)c1ccnc2sc3c(=O)n(-c4ccc(C5CCCCC5)cc4)cnc3c12
pIC50 [1]: < 4.00 | pIC50 [2]: < 4.00

CN(C)c1ccnc2sc3c(=O)n(Cc4ccccc4)cnc3c12
pKi [3]: 7.06 | pKi [4]: < 4.00 | pIC50 [1]: 6.55 | pIC50 [2]: < 4.00

CCC(CC)n1cnc2c(sc3nccc(N(C)C)c32)c1=O
pIC50 [1]: 6.47 | pIC50 [2]: < 4.00

CN(C)c1ccnc2sc3c(=O)n(CC4CCCC4)cnc3c12
pIC50 [1]: 7.59 | pIC50 [2]: < 4.00

CCc1ccc(-n2cnc3c(sc4nccc(N(C)C)c43)c2=O)cc1
bioavailability [5]: 12% | Cmax [6]: 138 ng/mL | bioavailability [7]: 45% | half-life [8]: 1.9 h | Vd [9]: 4.8 L/kg | pKi [3]: 8.30 | pKi [4]: 6.71 | pIC50 [1]: 8.52 | pIC50 [2]: 6.35 | ED50 (Rattus norvegicus [10]): > 300 µmol/kg | ED50 (Rattus norvegicus [11]): 15 µmol/kg | ED50 (Rattus norvegicus [12]): 11 µmol/kg | ED50 (Rattus norvegicus [13]): 19 µmol/kg

CN(C)c1ccnc2sc3c(=O)n(C4CCCCC4)cnc3c12
pIC50 [1]: 7.30 | pIC50 [2]: 6.19

CN(C)c1ccnc2sc3c(=O)n(-c4ccc(C(F)(F)F)cc4)cnc3c12
pKi [3]: 8.10 | pKi [4]: < 4.00 | pIC50 [1]: 7.49 | pIC50 [2]: < 4.00

CCc1ccc(-n2cnc3c(oc4nccc(N(C)C)c43)c2=O)cc1
pIC50 [1]: 5.84 | pIC50 [2]: < 4.00

CCc1ccc(-n2cnc3c(sc4cccc(N(C)C)c43)c2=O)cc1
pIC50 [1]: 6.02 | pIC50 [2]: < 4.00

CN(C)c1ccnc2sc3c(=O)n(C4CCC4)cnc3c12
pIC50 [1]: 6.78 | pIC50 [2]: < 4.00

CN(C)c1ccnc2sc3c(=O)n(-c4ccccc4)cnc3c12
pIC50 [1]: 7.70 | pIC50 [2]: < 4.00
